SIRT5 inh: blocks human SIRT5 desuccinylation of peptide. hit rate 1.1% among 330,000. Purified SirT5, succinyl-peptide AMC, trypsin-coupled fluorescence. inhibition, % at 15 µM; in the data active = inhibition above about 15%; inconclusive = no clear call, values can overlap the other calls
E-selectin induc: induces E-selectin expression in human endothelial cells. HUVEC E-selectin immunofluorescence imaging; normalized: neutral wells 0, TNF-alpha wells 100. hit rate 0.37% among 260,000. activation, % at 7.58 µM. P16581;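 active = mean E-selectin-positive cell signal at least 10% of the positive control, reached in at least 60% of replicates, without over 20% cell loss; inconclusive = no rule given, readout overlaps actives, possibly toxicity-flagged; inactive = the rest, including those meeting only one limit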
Target sequence (P16581 whole entry, looked up): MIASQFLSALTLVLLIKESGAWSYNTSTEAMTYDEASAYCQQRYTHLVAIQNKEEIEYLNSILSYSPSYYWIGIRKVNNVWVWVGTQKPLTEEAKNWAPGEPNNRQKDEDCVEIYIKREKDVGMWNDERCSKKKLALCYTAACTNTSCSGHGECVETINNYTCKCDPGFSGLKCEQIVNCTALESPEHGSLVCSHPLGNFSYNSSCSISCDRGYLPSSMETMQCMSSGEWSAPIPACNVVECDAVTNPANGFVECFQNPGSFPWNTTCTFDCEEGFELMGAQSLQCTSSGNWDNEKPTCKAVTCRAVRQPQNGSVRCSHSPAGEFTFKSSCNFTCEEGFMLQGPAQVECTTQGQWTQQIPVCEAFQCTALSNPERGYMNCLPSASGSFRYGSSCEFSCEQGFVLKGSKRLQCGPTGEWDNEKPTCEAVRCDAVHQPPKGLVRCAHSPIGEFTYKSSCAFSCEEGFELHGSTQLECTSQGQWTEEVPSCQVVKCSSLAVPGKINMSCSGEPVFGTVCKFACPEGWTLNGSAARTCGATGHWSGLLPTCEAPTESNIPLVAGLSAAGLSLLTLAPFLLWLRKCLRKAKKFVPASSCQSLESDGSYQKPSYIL
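Test system – human umbilical vein endothelial cells (HUVEC), E-selectin induction · Input – 3,000 HUVEC seeded per well · Buffer or medium – EGM-2, gelatin · Compound dosing – single-point compound dose · Detection – immunofluorescence imaging · Measure – percent E-selectin-positive cells · Controls – TNF-alpha high, DMSO low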
DENV2 CPE: inhibitors of DENV2 cytopathic effect. DENV2-infected cells, cytopathic effect rescue, plate reader. hit rate 1.7% among 350,000. CPE inhibition, % at 9.99 µM; in the data active = CPE inhibition above about 20%, passing the limit was not always enough; inconclusive = no clear call, values can overlap the other calls; tested in BHK-21 cells;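 also: 0% = median of neutral control wells and 100% = median of positive control wells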
* hit, by the source's call; ? = inconclusive; · = not tested or not shown; ! = a repeat was not active. In the library only some 2.9% were active in any assay of this set; here they are far more common.

SMILES	SIRT5 inh	E-selectin induc	DENV2 CPE
Cc1ccc(-c2ccc([C@@H]3[C@H](CO)N4CCCCN(S(=O)(=O)c5cccc(C)c5)C[C@@H]34)cc2)cc1	15	·	0
COc1ccccc1CN(C)C[C@H]1OCc2ccccc2-c2c(n(C)c3ccccc23)C(=O)N([C@@H](C)CO)C[C@H]1C	15*	3	-2
COc1ccc(S(=O)(=O)Nc2ccc3c(c2)CC(=O)N([C@H](C)CO)C[C@H](C)[C@@H](CN(C)CC2CCCCC2)O3)cc1	24*	-1	-3
COc1cc(/C=N/NC(=O)CCNC(=O)c2ccccc2Cl)ccc1O	2	4	-6
CC(Nc1nc(-c2ccc(F)cc2)cs1)c1nc2cc(Cl)c(N3CCCCC3)cc2n1CCCO (configuration not stated)	·	0	·
FC(F)(F)Sc1ccc(NC(=S)NCc2ccccc2)cc1	-3	·	-8
CC(=O)N(C)C[C@@H]1OCc2ccccc2-c2c(n(C)c3ccccc23)C(=O)N([C@@H](C)CO)C[C@H]1C	1	0	6
CCOC(=O)c1c[nH]n2c(=S)ncnc12	·	1	-6
O=C(N[C@@H]1CC[C@H](CCNS(=O)(=O)Cc2ccccc2)O[C@@H]1CO)c1ccc2c(c1)OCO2	-2	0	22*
Cn1cccc1/C=C1\SC(=O)N(CC(=O)Nc2ccc(Cl)cc2)C1=O	1	·	5
O=C(CSc1ncnc2ccccc12)Nc1cccc(S(=O)(=O)N2CCOCC2)c1	·	·	0
C/C=C/c1ccc2c(c1)O[C@H](CN(C)S(C)(=O)=O)[C@@H](C)CN([C@@H](C)CO)S2(=O)=O	-8	-2	-3
CC(C)NC(=O)Nc1cccc2c1O[C@@H](CN(C)C(=O)Nc1ccc(F)cc1)[C@@H](C)CN([C@H](C)CO)C2=O	-2	0	22*
CC(C)CC#Cc1ccc2c(c1)O[C@@H](CN(C)C(=O)NC(C)C)[C@@H](C)CN([C@H](C)CO)S2(=O)=O	3	0	2
CCCC#Cc1ccc2c(c1)[C@H]1[C@H](CCN1S(=O)(=O)c1cn(C)cn1)[C@H](CO)N2	1	0	65*
C[C@H]1CCCCO[C@H](CN(C)Cc2ccc(C(F)(F)F)cc2)[C@@H](C)CN([C@@H](C)CO)C(=O)c2cc(NC(=O)c3ccccc3)ccc2O1	1	0	-3
Cc1ccc(S(=O)(=O)N2C[C@H]3[C@H]4C(=O)N(c5ccccc5)C(=O)[C@H]4C[C@H](OC(=O)NCc4ccco4)[C@@]3(O)C2)cc1	-1	1	15
C[C@@H]1CN([C@H](C)CO)C(=O)c2cccc(NS(=O)(=O)c3ccccc3)c2O[C@@H]1CN(C)C(=O)Nc1ccc(F)cc1	0	0	34*
C[C@@H]1CCCCO[C@@H](CN(C)Cc2ccc(C(F)(F)F)cc2)[C@@H](C)CN([C@@H](C)CO)C(=O)c2cc(NC(=O)c3ccccc3)ccc2O1	2	0	5
CCCCC(CC)C(=O)Nc1cc(C(=O)NCc2ccc(C)cc2)ccc1N1CCC2(CC1)CC(c1cccc(Br)c1)=NO2 (configuration not stated)	-30	0	-5
C[C@@H](O)C#Cc1cnc2c(c1)C(=O)N([C@@H](C)CO)C[C@H](C)[C@H](CN(C)C(=O)c1ccc(F)cc1)O2	-4	25	-6
Cc1cccc(COCC(Cc2ccccc2)N2CCN(C(=O)c3cccc(Cl)c3)CCC2=O)c1 (configuration not stated)	·	0	-3
COc1ccc(NC(=O)Nc2ccc3c(c2)C(=O)N([C@@H](C)CO)C[C@@H](C)[C@H](CN(C)C(=O)Cc2ccccc2)OCCCC[C@H](C)O3)cc1	10	0	-14
COc1cc(OC)cc(C(=O)N[C@H](C(=O)OCC(=O)Nc2ccc(C(C)C)cc2)C(C)C)c1	-5	64*	-7
Cc1c(Cl)c([N+](=O)[O-])nn1CCCC(=O)Nc1cccc(O)c1	·	·	3
SMILES	SIRT5 inh	E-selectin induc	DENV2 CPE
O=C(NCCCN1CCOCC1)c1sc2ccccc2c1Cl	0	·	1
CN(C)C(=O)c1ccc(-c2ccccc2[C@H]2[C@@H](C#N)N(C(=O)C3CCC3)[C@H]2CO)cc1	-3	0	24*
CC(=O)N(C)C[C@H]1Oc2cc(-c3ccc(C#N)cc3)ccc2S(=O)(=O)N([C@@H](C)CO)C[C@H]1C	-2	0	-3
CCOC(=O)Cn1c(COc2ccccc2OC)[n+](C)c2ccccc21	-2	·	8
COC(=O)CCC(=O)OC1(C)C(=O)C2=CN(Cc3ccccc3)C(c3ccc(OC)cc3)=CC2=C(Br)C1=O (configuration not stated)	-3	6	-1
Cc1ccccc1NC(=O)COC(=O)CCC(=O)c1cccs1	15*	0	19
C[C@H](CO)N1C[C@H](C)[C@@H](CN(C)Cc2ccc(C(F)(F)F)cc2)Oc2c(NS(C)(=O)=O)cccc2C1=O	-5	198*	-3
CC(=O)c1c(C)[nH]c(C(=O)Nc2cccc3ccccc23)c1C	-5	1	8
O=C(C[C@@H]1CC[C@H]2[C@@H](COC[C@@H](O)CN2C(=O)Nc2ccc(Cl)c(Cl)c2)O1)NCc1ccc(Cl)c(Cl)c1	15*	0	-3
Cc1ccc(CN2CCN(Cc3ccncc3)CC2CCO)o1 (configuration not stated)	2	2	-5
O=C(NNS(=O)(=O)c1ccc(Cl)cc1)c1ccc(S(=O)(=O)N2CCCCC2)cc1	0	0	-5
CCOc1cc(/C=C2\C(=N)N3N=C(S(C)(=O)=O)SC3=NC2=O)ccc1OCCOc1cccc(OC)c1	17*	0	6
O=[N+]([O-])c1ccc(C[n+]2ccc(Cc3ccccc3)cc2)cc1	-6	·	·
COc1ccc2c3c([nH]c2c1)[C@H](CO)NCC31CCN(Cc2ccccc2)CC1	·	0	7
Cn1cnc(CCNC(=O)C[C@H]2CC[C@@H]3[C@H](COC[C@H](O)CN3C(=O)Nc3ccc(Cl)cc3)O2)c1	0	0	-6
C[C@@H]1CN([C@@H](C)CO)C(=O)c2cc(NS(=O)(=O)c3ccc(Cl)cc3)ccc2O[C@@H](C)CCCCO[C@@H]1CN(C)Cc1ccc2c(c1)OCO2	16*	·	15
COc1cccc(C2CC(c3ccc(Br)cc3)=NN2C(=O)c2ccncc2)c1OC (configuration not stated)	112*	·	-6
COc1ccc(S(=O)(=O)N2CCOCC2)cc1C(=O)N1CCCC1	1	0	3
O=C(/C=C/c1ccco1)NC(=S)Nc1cccc(C(=O)O)c1	22*	0	-2
COc1ccc(C#Cc2ccc([C@H]3[C@@H](CO)N4CCCCN(C(=O)Nc5ccccc5)C[C@@H]34)cc2)cc1	1	0	71*
COc1ccc(CN(C)C[C@@H]2OCCCC[C@@H](C)Oc3ccc(NS(=O)(=O)c4ccc(OC)cc4)cc3C(=O)N([C@@H](C)CO)C[C@H]2C)cc1	·	0	0
CCCC(=O)NC(c1cccs1)c1cc([N+](=O)[O-])c2cccnc2c1O (configuration not stated)	-3	-2	-1
Cc1ccccc1-c1cnc(C(O)c2ccc(F)cc2C)[nH]1 (configuration not stated)	2	0	5
COc1ccc(S(=O)(=O)N(C)C[C@@H]2OCCCC[C@H](C)Oc3ccc(NS(=O)(=O)c4ccc(Cl)cc4)cc3C(=O)N([C@@H](C)CO)C[C@@H]2C)cc1	7	0	18
CCc1c(C)[nH]c2ccc(OC)cc2c1=S	-8	·	4
SMILES	SIRT5 inh	E-selectin induc	DENV2 CPE
Cc1ccc(NC(=O)C2C3C=CC4(O3)C2C(=O)N(CCCN2CCCC(C)C2)C4C(=O)NC2CCCCC2)cc1 (configuration not stated)	17*	0	1
CN(C)CC(=O)N[C@H]1CC[C@@H](CCNC(=O)C2CCCC2)O[C@H]1CO	0	0	-5
C[C@H](CO)N1C[C@H](C)[C@H](CN(C)C(=O)Nc2ccc(F)cc2)OCc2ccccc2-c2c(n(C)c3ccccc23)C1=O	9	-2	73*!
CCCC(=O)Nc1ccc2c(c1)OC[C@H](C)N(C(=O)c1ccccn1)C[C@@H](C)[C@H](OC)CN(C)C2=O	1	0	22*
Cc1cc(O)c2c(c1)C(=O)c1cccc(O)c1C2=O	·	·	-1
CCCn1nnc(NC(=O)/C=C/c2cc(Br)ccc2OC)n1	4	-1	4
